What was measured:
HepG2 [1] = experiment: Cytotoxic activity in HepG2 2.2.15 cell line; type: functional; conditions: Homo sapiens
HepG2 [2] = experiment: (§1) Compound tested for anti-HBV (hepatitis B virus) activity in HepG2 2.2.15 cell line; type: functional, cell-based; conditions: Homo sapiens
Summary of the method: (§2)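 HBV-producing HepG2 2.2.15 cells cultured in DMEM/10% FBS with 400 μg/mL G418, seeded at 1.5 × 10⁴ cells/well and grown 2 days to 80–90% confluence. Medium then switched to 2% FBS. Compounds at 0–100 μM (fivefold steps) added every other day for 9 days. Day-10 supernatant boiled, serially diluted and HBV DNA quantified by TaqMan real-time PCR (40 cycles) to derive EC50.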

HepG2 [3] = experiment: as §1; type: functional; conditions: Homo sapiens; summary of the method: as §2
[4] = tested on: Human immunodeficiency virus 1; experiment: Concentration required for inhibition of replication of human immunodeficiency virus (HIV-1); type: functional
Human alphaherpesvirus 1 = experiment: […] of herpes simplex virus (HSV-1)
[5] = Oral bioavailability in rat; type: ADME, organism-based; conditions: in vivo

Compound	EC50 (HepG2 [2])	bioavailability [5]	CC50 (HepG2 [1])	EC80 (HepG2 [3])	Inhibition [4]	Inhibition (Human alphaherpesvirus 1)
Cc1cn(CC2(OCP(=O)(O)O)CC2)c(=O)[nH]c1=O	> 30 µM	–	> 1000 µM	–	–	–
Nc1ncnc2c1ncn2CC1(OCP(=O)(O)O)CC1	8 µM	–	> 1000 µM	–	–	–
Nc1ncc2ncn(CC3(OCP(=O)(O)O)CC3)c2n1 [BESIFOVIR]	4 µM	> 5%	> 1000 µM	–	–	–
Nc1ncnc2c1ncn2CCOCP(=O)(O)O [ADEFOVIR]	2 µM	–	–	44 µM	–	–

Second part, led by results:

EC50 (HepG2 [2])	bioavailability [5]	Compound	CC50 (HepG2 [1])	EC80 (HepG2 [3])	Inhibition [4]	Inhibition (Human alphaherpesvirus 1)
> 30 µM	–	CCNc1nc(N)nc2c1ncn2CC1(OCP(=O)(O)O)CC1	> 1000 µM	–	–	–
0.5 µM	–	CCOc1nc(N)nc2c1ncn2CC1(OCP(=O)(O)O)CC1	> 1000 µM	3 µM	–	–
8 µM	–	Cc1nc(N)nc2c1ncn2CC1(OCP(=O)(O)O)CC1	> 1000 µM	–	–	–
0.5 µM	–	Nc1nc(O)c2ncn(CC3(OCP(=O)(O)O)CC3)c2n1 [LB80317]	> 1000 µM	2.3 µM	> 30 µM	> 30 µM
1.5 µM	–	Nc1nc(Cl)c2ncn(CC3(OCP(=O)(O)O)CC3)c2n1	> 1000 µM	7.5 µM	–	–
